M1 ag – M1 muscarinic receptor agonists, primary screen, CHO-M1 cells, Fluo-4 calcium, agonist mode | B-score at 10 µM | actives 3% (n = 64,000) | Muscarinic acetylcholine receptor M1 | Fluo-4 calcium fluorescence; hits give high values;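 active means fluorescence rise, raw or as B-score row- and column-corrected plate score, outside the 99.7% band of its plate's samples, either direction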
D1 mod – D1 CRE-luciferase signal change, two-sided – cell-based, HEK293 D1, dopamine EC30, D1 allosteric modulator project, primary screen; D(1A) dopamine receptor (Homo sapiens), P21728; dopamine EC30 potentiation; actives deviate in either direction; B-score at 10 µM; actives 5.9% (n = 58,000);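 active means luminescence count or its row- and column-corrected plate score outside the 99.7% band of the plate's sample wells, on either side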
Target sequence (P21728 whole entry, looked up): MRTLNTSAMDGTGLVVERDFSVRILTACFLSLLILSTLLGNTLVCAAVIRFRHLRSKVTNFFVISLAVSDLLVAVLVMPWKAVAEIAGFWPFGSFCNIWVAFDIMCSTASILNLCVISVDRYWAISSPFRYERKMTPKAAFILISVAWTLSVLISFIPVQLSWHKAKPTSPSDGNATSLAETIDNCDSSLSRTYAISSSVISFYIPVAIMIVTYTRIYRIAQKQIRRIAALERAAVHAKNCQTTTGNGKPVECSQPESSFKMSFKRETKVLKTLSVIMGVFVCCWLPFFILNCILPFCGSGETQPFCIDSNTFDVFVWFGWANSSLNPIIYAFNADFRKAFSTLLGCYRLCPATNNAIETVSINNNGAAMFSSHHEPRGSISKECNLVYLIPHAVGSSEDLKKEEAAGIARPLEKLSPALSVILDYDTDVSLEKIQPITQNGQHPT
M1 antagonist – antagonists of rat M1 muscarinic receptor | Muscarinic acetylcholine receptor M1 (Rattus norvegicus), P08482 | AID 628, 2007 | B-score at 10 µM | actives 3.4% (n = 64,000) | CHO-M1 cells, Fluo-4 calcium, ACh EC80 antagonist mode; hits give low values;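 active means calcium fluorescence response, raw or row-and-column corrected B-score, differing from the plate sample mean either way at a set confidence level, mostly lower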
S1P3 agonist – human S1P3 receptor agonists, primary screen, cell-based, primary and confirmation, NFAT-BLA reporter; S1P3 NFAT-BLA reporter cells, agonism, FRET ratio; relative to 1 µM S1P, basal subtracted; Sphingosine 1-phosphate receptor 3 (Homo sapiens), Q99500; activation, % at 4.5 µM; actives 0.1% (n = 60,000);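 active means activation above the screen-wide mean plus 3 SD, cut at about 4.5% in these data, passing the limit was not always enough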
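Assay system: CHO cells stably expressing human S1P3, Gα16 and NFAT-β-lactamase reporter. Timing: overnight plating, 4 h compound 37 °C, 2 h substrate RT. Signal: β-lactamase FRET emission ratio 460/535 nm. Measure: percent activation versus median 1 µM S1P response, basal-subtracted, per plate. Repeats: primary screen single test, confirmation screen in triplicate.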
TNAP act mid DEA – human TNAP enzyme activators, primary screen, biochemical, luminescent, intermediate phosphate acceptor level; 64,000 tested, under 10 active; activation factor at 20 µM; purified TNAP, CDP-star luminescence, 100 mM DEA, 30 min; hits give high values; scale: 0 levamisole-inhibited, 1 vehicle-only enzyme; Alkaline phosphatase, tissue-nonspecific isozyme (Homo sapiens), P05186;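 active means activation factor of at least 2 at 20 µM, relative to controls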
S1P1 ag-PAM – S1P1 agonists and agonism potentiators, primary screen, cell-based, primary and confirmation screens, CRE-bla reporter; S1P1 CRE-bla cells, forskolin, beta-lactamase FRET, potentiator mode; S1P1 agonist co-added at EC20, 2 nM; 100% = saturating reference agonist, 0% = basal; activation, % at 9.5 µM; actives 0.57% (n = 56,000);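 active means activation above a cutoff set at the mean activation of all tested compounds plus 3 SD, cut at about 54% in these data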;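 further: forskolin at 4 µM as EC80 and the EC20 agonist is SEW2871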
Hits are given with their value. Rows were chosen to be rich in hits. Some 11% of all compounds tested hit in one or more screens of this group.

What do the screens show for `Cc1c(NC(=O)C2(C)CCCCC2)c(=O)n(-c2ccccc2)n1C`?
M1 ag: inactive; M1 antagonist: inactive; S1P3 agonist: inactive; TNAP act mid DEA: inactive; S1P1 ag-PAM: inactive

What do the screens show for `O=C(c1ccc(-c2ccccc2)cc1)N1CCN(C(=O)c2ccco2)CC1`?
M1 ag: inactive; D1 mod: inactive; M1 antagonist: inactive; S1P3 agonist: inactive; TNAP act mid DEA: inactive; S1P1 ag-PAM: inactive

Results for Clc1ccc(COc2ccccn2)c(Cl)c1 ?
M1 ag: inactive; M1 antagonist: inactive; S1P3 agonist: inactive; TNAP act mid DEA: inactive; S1P1 ag-PAM: inactive

How did OC(CN1C2=NCCN2c2ccccc21)c1ccc(Br)cc1 (stereo not given) do in these assays?
M1 ag: inactive; D1 mod: -5; M1 antagonist: inactive; S1P3 agonist: inactive; TNAP act mid DEA: inactive; S1P1 ag-PAM: inactive

How did CCC1Cc2c(nc3c4c(nc(N5CCOCC5)c(C#N)c24)NC(C)=N3)O1 (stereo not given) do in these assays?
M1 ag: inactive; D1 mod: 4.2; M1 antagonist: inactive; S1P3 agonist: inactive; TNAP act mid DEA: inactive; S1P1 ag-PAM: inactive

How did COc1nc(C)ccc1-c1noc(-c2ccco2)n1 do in these assays?
D1 mod: -1.3; S1P3 agonist: inactive; TNAP act mid DEA: inactive; S1P1 ag-PAM: inactive

How did CCc1nnc(NC(=O)CSc2nnc3ncccn23)s1 do in these assays?
M1 ag: inactive; M1 antagonist: inactive; S1P3 agonist: inactive; TNAP act mid DEA: inactive; S1P1 ag-PAM: inactive

How did Cc1ccc(CSC2=Nc3ccccc3C3=NC(CC(=O)NCc4ccco4)C(=O)N23)cc1 (stereo not given) do in these assays?
S1P3 agonist: inactive; TNAP act mid DEA: inactive; S1P1 ag-PAM: inactive

Results for N#Cc1c(/N=C/c2cccs2)sc2c1CCCCC2 ?
M1 ag: inactive; D1 mod: -3.58; M1 antagonist: inactive; S1P3 agonist: inactive; TNAP act mid DEA: inactive; S1P1 ag-PAM: inactive

Results for CC(C)(C)c1[nH]nc2c1C(Cc1ccccc1)C(C#N)=C(N)O2 (stereo not given) ?
M1 ag: inactive; D1 mod: inactive; M1 antagonist: inactive; S1P3 agonist: inactive; TNAP act mid DEA: inactive; S1P1 ag-PAM: inactive

Results for C/C(N)=C(/C#N)C(=O)CSc1nc2ccc(C)cc2[nH]1 ?
M1 ag: inactive; D1 mod: -2.6; M1 antagonist: inactive; S1P3 agonist: inactive; TNAP act mid DEA: inactive; S1P1 ag-PAM: inactive

How did O=C(NCc1ccc(N2CCCC2=O)cc1)Nc1ccccc1 do in these assays?
M1 ag: inactive; D1 mod: inactive; M1 antagonist: inactive; S1P3 agonist: inactive; TNAP act mid DEA: inactive; S1P1 ag-PAM: inactive

Results for Cc1csc(=Nc2ccc(S(=O)(=O)N3CCOCC3)cc2)n1Cc1ccco1 ?
M1 ag: inactive; D1 mod: inactive; M1 antagonist: inactive; S1P3 agonist: inactive; TNAP act mid DEA: inactive; S1P1 ag-PAM: inactive

How did Cc1ccc2c(c1)[C@@H]1CN(C)CC[C@@H]1N2S(=O)(=O)c1ccc(F)cc1 do in these assays?
M1 ag: inactive; M1 antagonist: inactive; S1P3 agonist: inactive; TNAP act mid DEA: inactive; S1P1 ag-PAM: inactive

Results for CS(=O)(=O)N(CCc1ccccc1)CC(=O)NCc1ccco1 ?
M1 ag: inactive; D1 mod: inactive; M1 antagonist: inactive; S1P3 agonist: inactive; TNAP act mid DEA: inactive; S1P1 ag-PAM: inactive

Results for C=CCOc1ccccc1/C=c1\sc2nc(-c3oc4ccccc4c3C)nn2c1=O ?
M1 ag: 5.2; D1 mod: inactive; M1 antagonist: inactive; S1P3 agonist: inactive; TNAP act mid DEA: inactive

Results for COc1ccccc1S(=O)(=O)Cc1ccc(C(=O)N2CCN(c3ccc(C)cc3)C(C)C2)o1 (stereo not given) ?
M1 ag: inactive; D1 mod: -2.8; M1 antagonist: inactive; S1P3 agonist: inactive; TNAP act mid DEA: inactive; S1P1 ag-PAM: inactive

What do the screens show for `CN1CCN(CCCNc2nc3ccccc3c3nc(-c4ccccc4)nn23)CC1`?
M1 ag: inactive; D1 mod: 5.9; M1 antagonist: inactive; S1P3 agonist: inactive; TNAP act mid DEA: inactive; S1P1 ag-PAM: inactive

How did CC(Oc1ccc(C(=O)NC2CCCCC2)cc1)C(=O)O (stereo not given) do in these assays?
M1 ag: inactive; D1 mod: inactive; M1 antagonist: inactive; S1P3 agonist: inactive; TNAP act mid DEA: inactive; S1P1 ag-PAM: inactive

How did O=C(Nc1ccc(OC(F)F)c(Cl)c1)Nc1ccc2c(c1)OCO2 do in these assays?
M1 ag: inactive; D1 mod: inactive; M1 antagonist: inactive; S1P3 agonist: inactive; TNAP act mid DEA: inactive; S1P1 ag-PAM: 59

Results for CCn1cc(C(=O)N2CCCc3ccccc32)c2cc(OC)c(OC)cc2c1=O ?
M1 ag: inactive; D1 mod: inactive; M1 antagonist: 0.88; TNAP act mid DEA: inactive

Results for O=C(Nn1cnnc1)c1ccccc1CCc1ccccc1 ?
D1 mod: inactive; S1P3 agonist: inactive; TNAP act mid DEA: inactive

What do the screens show for `Cc1cc2nc(NC3=NCN(CCN4CCOCC4)CN3)nc(C)c2cc1C`?
M1 ag: inactive; D1 mod: inactive; M1 antagonist: -5.65; S1P3 agonist: inactive; TNAP act mid DEA: inactive; S1P1 ag-PAM: inactive

What do the screens show for `Cc1cccn2c(=O)c3cc(C#N)c(=NC(=O)c4ccncc4)n(Cc4ccco4)c3nc12`?
M1 ag: 6.56; D1 mod: inactive; M1 antagonist: inactive; S1P3 agonist: inactive; TNAP act mid DEA: inactive; S1P1 ag-PAM: inactive

Results for CCOC(=O)C1CCN(C2CC(=O)N(c3ccc(OCC)cc3)C2=O)CC1 (stereo not given) ?
M1 ag: inactive; D1 mod: inactive; M1 antagonist: inactive; S1P3 agonist: inactive; TNAP act mid DEA: inactive; S1P1 ag-PAM: inactive

How did Cc1sc2nc(CN3CCOCC3)nc(Oc3ccc(NC(=O)c4ccco4)cc3)c2c1C do in these assays?
M1 ag: inactive; D1 mod: inactive; M1 antagonist: inactive; S1P3 agonist: inactive; TNAP act mid DEA: inactive; S1P1 ag-PAM: inactive

How did Cc1cc(C)n(-c2nncn2NC(=O)c2ccc(Cl)cc2O)n1 do in these assays?
M1 ag: inactive; D1 mod: inactive; M1 antagonist: inactive; S1P3 agonist: inactive; TNAP act mid DEA: inactive; S1P1 ag-PAM: inactive

How did O=C(Cc1cccs1)Nc1nnc(CCc2ccccc2)s1 do in these assays?
M1 ag: inactive; D1 mod: inactive; M1 antagonist: inactive; S1P3 agonist: inactive; TNAP act mid DEA: inactive

Results for O=C1OCCC1N1C(=O)c2ccccc2S1(=O)=O (stereo not given) ?
M1 ag: inactive; D1 mod: -4.3; M1 antagonist: inactive; S1P3 agonist: inactive; TNAP act mid DEA: inactive; S1P1 ag-PAM: inactive

What do the screens show for `Cc1nnc(NC(=O)Cc2ccc(OCc3c(C)noc3C)cc2)s1`?
M1 ag: inactive; D1 mod: -3.1; M1 antagonist: inactive; S1P3 agonist: inactive; TNAP act mid DEA: inactive; S1P1 ag-PAM: inactive

Bioassay records as filed in PubChem BioAssay.
